# Calls of active or inactive are those of the source. The rule behind the calls is not given here.
# What was measured:
# [1] = tested on: Streptococcus intermedius; test: Antimicrobial activity against Streptococcus intermedius NCTC 11324 assessed as biofilm formation at 0.04 to 0.10 ug/ml; format: functional, organism-based
# In short: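 Wild-type NCTC 11324 was grown overnight in TSB and inoculated into TSB with ampicillin (0.02 to 0.10 μg/ml), ciprofloxacin (0.10 to 0.28 μg/ml) or tetracycline (0.05 to 0.30 μg/ml), added at time zero. Wells held plastic coverslips and were incubated 12 h at 37°C in 5% CO2 aerobic air. Biofilm was measured as described previously. Experiments were done three times in three parallels.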
# [2] = tested on: Streptococcus intermedius; test: Antimicrobial activity against Streptococcus intermedius NCTC 11324 assessed as growth inhibition at 0.16 ug/ml; format: functional
# In short: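 Broth microdilution MIC in ultra-low-binding 96-well plates, inoculum ≈4 × 10^5. Growth was read at 595 nm, and the MIC was taken as the lowest antibiotic concentration inhibiting growth.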
# [3] = tested on: Streptococcus intermedius; test: Antimicrobial activity against Streptococcus intermedius NCTC 11324 biofilm assessed as biofilm bacterial count at 0.02 ug/ml (Rvb =402.9 +/- 26.88 10^5 CFU/ml); format: functional
# [4] = tested on: Streptococcus intermedius; test: Antimicrobial activity against Streptococcus intermedius NCTC 11324 biofilm assessed as biofilm bacterial count at 0.04 ug/ml (Rvb =402.9 +/- 26.88 10^5 CFU/ml); format: functional
# [5] = tested on: Streptococcus intermedius; test: Antimicrobial activity against Streptococcus intermedius NCTC 11324 biofilm assessed as biofilm bacterial count at 0.06 ug/ml (Rvb =402.9 +/- 26.88 10^5 CFU/ml); format: functional
# [6] = tested on: Streptococcus intermedius; test: Antimicrobial activity against Streptococcus intermedius SI006 biofilm harboring luxS mutant gene assessed as biofilm bacterial count at 0.02 ug/ml (Rvb =310.8 +/- 17.10 10^5 CFU/ml); format: functional
# [7] = tested on: Streptococcus intermedius; test: Antimicrobial activity against Streptococcus intermedius SI006 biofilm harboring luxS mutant gene assessed as biofilm bacterial count at 0.04 ug/ml (Rvb =310.8 +/- 17.10 10^5 CFU/ml); format: functional
# [8] = tested on: Streptococcus intermedius; test: Antimicrobial activity against Streptococcus intermedius SI006 biofilm harboring luxS mutant gene assessed as biofilm bacterial count at 0.06 ug/ml (Rvb =310.8 +/- 17.10 10^5 CFU/ml); format: functional
# [9] = tested on: Streptococcus intermedius; test: Antimicrobial activity against Streptococcus intermedius SI006 biofilm harboring luxS mutant gene assessed as biofilm bacterial count at 0.02 ug/ml in presence of 0.8 nM autoinducer 4,5-dihydroxy-2,3-pentanedione (Rvb =413.7 +/- 24.47 10^5 CFU/ml); format: functional
# [10] = tested on: Streptococcus intermedius; test: Antimicrobial activity against Streptococcus intermedius SI006 biofilm harboring luxS mutant gene assessed as biofilm bacterial count at 0.04 ug/ml in presence of 0.8 nM autoinducer 4,5-dihydroxy-2,3-pentanedione (Rvb =413.7 +/- 24.47 10^5 CFU/ml); format: functional
# [11] = tested on: Streptococcus intermedius; test: Antimicrobial activity against Streptococcus intermedius SI006 biofilm harboring luxS mutant gene assessed as biofilm bacterial count at 0.06 ug/ml in presence of 0.8 nM autoinducer 4,5-dihydroxy-2,3-pentanedione (Rvb =413.7 +/- 24.47 10^5 CFU/ml); format: functional
# [12] = tested on: Streptococcus intermedius; test: Antimicrobial activity against Streptococcus intermedius NCTC 11324 planktonic cells assessed as bacterial count at 0.06 ug/ml (Rvb =771.7 +/- 35.14 10^8 CFU/ml); format: functional
# In short: (§1)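 Planktonic wild-type cells were inoculated at ≈4 × 10^5 CFU/ml in TSB in ultra-low-binding plates. Media were without or with ampicillin (0.02 to 0.14 μg/ml), ciprofloxacin (0.10 to 0.35 μg/ml) or tetracycline (0.03 to 0.20 μg/ml). After 12 h at 37°C in 5% CO2 aerobic air, CFU were counted, run in parallel with the BacTiter-Glo ATP assay. Experiments were done three times in two parallels.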
# [13] = tested on: Streptococcus intermedius; test: Antimicrobial activity against Streptococcus intermedius NCTC 11324 planktonic cells assessed as bacterial count at 0.08 ug/ml (Rvb =771.7 +/- 35.14 10^8 CFU/ml); format: functional; in short: as §1
# [14] = tested on: Streptococcus intermedius; test: Antimicrobial activity against Streptococcus intermedius NCTC 11324 planktonic cells assessed as bacterial count at 0.10 ug/ml (Rvb =771.7 +/- 35.14 10^8 CFU/ml); format: functional; in short: as §1
# [15] = tested on: Streptococcus intermedius; test: Antimicrobial activity against Streptococcus intermedius NCTC 11324 planktonic cells assessed as bacterial count at 0.12 ug/ml (Rvb =771.7 +/- 35.14 10^8 CFU/ml); format: functional; in short: as §1
# [16] = tested on: Streptococcus intermedius; test: Antimicrobial activity against Streptococcus intermedius SI006 planktonic cells harboring luxS mutant gene assessed as bacterial count at 0.06 ug/ml (Rvb =798.3 +/- 37.09 10^8 CFU/ml); format: functional
# [17] = tested on: Streptococcus intermedius; test: Antimicrobial activity against Streptococcus intermedius SI006 planktonic cells harboring luxS mutant gene assessed as bacterial count at 0.08 ug/ml (Rvb =798.3 +/- 37.09 10^8 CFU/ml); format: functional
# [18] = tested on: Streptococcus intermedius; test: Antimicrobial activity against Streptococcus intermedius SI006 planktonic cells harboring luxS mutant gene assessed as bacterial count at 0.10 ug/ml (Rvb =798.3 +/- 37.09 10^8 CFU/ml); format: functional
# [19] = tested on: Streptococcus intermedius; test: Antimicrobial activity against Streptococcus intermedius SI006 planktonic cells harboring luxS mutant gene assessed as bacterial count at 0.12 ug/ml (Rvb =798.3 +/- 37.09 10^8 CFU/ml); format: functional
# [20] = tested on: Streptococcus intermedius; test: Antimicrobial activity against Streptococcus intermedius SI006 planktonic cells harboring luxS mutant gene assessed as bacterial count at 0.06 ug/ml in presence of 0.8 nM autoinducer 4,5-dihydroxy-2,3-pentanedione (Rvb =793.3 +/- 42.40 10^8 CFU/ml); format: functional
# [21] = tested on: Streptococcus intermedius; test: Antimicrobial activity against Streptococcus intermedius SI006 planktonic cells harboring luxS mutant gene assessed as bacterial count at 0.08 ug/ml in presence of 0.8 nM autoinducer 4,5-dihydroxy-2,3-pentanedione (Rvb =793.3 +/- 42.40 10^8 CFU/ml); format: functional
# [22] = tested on: Streptococcus intermedius; test: Antimicrobial activity against Streptococcus intermedius SI006 planktonic cells harboring luxS mutant gene assessed as bacterial count at 0.10 ug/ml in presence of 0.8 nM autoinducer 4,5-dihydroxy-2,3-pentanedione (Rvb =793.3 +/- 42.40 10^8 CFU/ml); format: functional
# [23] = tested on: Streptococcus intermedius; test: Antimicrobial activity against Streptococcus intermedius SI006 planktonic cells harboring luxS mutant gene assessed as bacterial count at 0.12 ug/ml in presence of 0.8 nM autoinducer 4,5-dihydroxy-2,3-pentanedione (Rvb =793.3 +/- 42.40 10^8 CFU/ml); format: functional
smiles,measurement,setting,value
CC1(C)S[C@@H]2[C@H](NC(=O)[C@H](N)c3ccccc3)C(=O)N2[C@H]1C(=O)O [AMPICILLIN],Activity,[1],inactive
same,Activity,[2],0.16 µg/mL
same,CFU,[3],486.2 ×10⁵ /ml
same,CFU,[4],621.6 ×10⁵ /ml
same,CFU,[5],894.7 ×10⁵ /ml
same,CFU,[6],324.1 ×10⁵ /ml
same,CFU,[7],268.6 ×10⁵ /ml
same,CFU,[8],162.1 ×10⁵ /ml
same,CFU,[9],459.5 ×10⁵ /ml
same,CFU,[10],686 ×10⁵ /ml
same,CFU,[11],819.2 ×10⁵ /ml
same,CFU,[12],61.2 ×10⁸ /ml
same,CFU,[13],43.3 ×10⁸ /ml
same,CFU,[14],45.3 ×10⁸ /ml
same,CFU,[15],20.7 ×10⁸ /ml
same,CFU,[16],41.8 ×10⁸ /ml
same,CFU,[17],16.4 ×10⁸ /ml
same,CFU,[18],10.3 ×10⁸ /ml
same,CFU,[19],8.5 ×10⁸ /ml
same,CFU,[20],48.7 ×10⁸ /ml
same,CFU,[21],39.1 ×10⁸ /ml
same,CFU,[22],39.6 ×10⁸ /ml
same,CFU,[23],18.4 ×10⁸ /ml
